According to ChEMBL document CHEMBL1123478, “Synthesis and antineoplastic activity of bis[[[(alkylamino)carbonyl]oxy]methyl]-substituted 3-pyrrolines as prodrugs of tumor inhibitory pyrrole bis(carbamates)” (1986):

Columns and labels:
P388 [1] = assay: Compound was tested for antitumor activity against P388 lymphocytic leukemia at the dose 15 mg/kg; type: functional, Mus musculus
Method in brief: (§1)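 P388 leukemia ascitic fluid implanted intraperitoneally into CD2F1 mice. Dosing was intraperitoneal, starting 24 h after inoculation, once daily for five doses, as a suspension in saline and Tween 80 made fresh each day. Some compounds were given in Klucel (hydroxypropylcellulose) or in saline/Tween/alcohol instead. Acute toxicity was checked on day 5 and the study was evaluated on day 30.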

Mus musculus [2] = assay: Body weight difference the relation of the test animal to control animal weight was calculated at the 60 mg/kg doses; type: functional; method in brief: as §1
Mus musculus [3] = assay: Tumor cell population at the end of treatment relative to its size at the beginning of the treatment was calculated at the 15 mg/kg doses; type: functional; method in brief: as §1
Mus musculus [4] = assay: Body weight difference the relation of the test animal to control animal weight was calculated at the 15 mg/kg doses; type: functional; method in brief: as §1
Mus musculus [5] = assay: Tumor cell population at the end of treatment relative to its size at the beginning of the treatment was calculated at the 30 mg/kgd oses; type: functional; details: dose 30 mg/kg; method in brief: as §1
P388 [6] = assay: Compound was tested for antitumor activity against P388 lymphocytic leukemia at the dose 30 mg/kg; type: functional, Mus musculus; method in brief: as §1
Mus musculus [7] = assay: Body weight difference the relation of the test animal to control animal weight was calculated at the 30 mg/kg doses; type: functional; method in brief: as §1
[8] = Rate constants were calculated for the compound by linear regression analysis
Mus musculus [9] = assay: Tumor cell population at the end of treatment relative to its size at the beginning of the treatment was calculated at the 12.5 mg/kg doses; type: functional; method in brief: as §1
Mus musculus [10] = assay: Body weight difference the relation of the test animal to control animal weight was calculated at the 100 mg/kg doses; type: functional; method in brief: as §1
Mus musculus [11] = assay: Body weight difference the relation of the test animal to control animal weight was calculated at the 50 mg/kg doses; type: functional; method in brief: as §1
P388 [12] = assay: Compound was tested for antitumor activity against P388 lymphocytic leukemia at the dose 12.5 mg/kg; type: functional, Mus musculus; method in brief: as §1
P388 [13] = assay: Compound was tested for antitumor activity against P388 lymphocytic leukemia at the dose 25 mg/kg; type: functional, Mus musculus; method in brief: as §1
Mus musculus [14] = assay: Body weight difference the relation of the test animal to control animal weight was calculated at the 25 mg/kg doses; type: functional; method in brief: as §1
P388 [15] = assay: Compound was tested for antitumor activity against P388 lymphocytic leukemia at the dose 50 mg/kg; type: functional, Mus musculus; method in brief: as §1
Mus musculus [16] = assay: Body weight difference the relation of the test animal to control animal weight was calculated at the 12.5 mg/kg doses; type: functional; method in brief: as §1
Mus musculus [17] = assay: Tumor cell population at the end of treatment relative to its size at the beginning of the treatment was calculated at the 25 mg/kg doses; type: functional; method in brief: as §1
P388 [18] = assay: Compound was tested for antitumor activity against P388 lymphocytic leukemia at the dose 100 mg/kg; type: functional, Mus musculus; method in brief: as §1
Mus musculus [19] = assay: Tumor cell population at the end of treatment relative to its size at the beginning of the treatment was calculated at the 50 mg/kg doses; type: functional; method in brief: as §1
Mus musculus [20] = assay: Tumor cell population at the end of treatment relative to its size at the beginning of the treatment was calculated at the 100 mg/kg doses; type: functional; method in brief: as §1
Mus musculus [21] = assay: Tumor cell population at the end of treatment relative to its size at the beginning of the treatment was calculated at the 60 mg/kg doses; type: functional; method in brief: as §1
Mus musculus [22] = assay: Tumor cell population at the end of treatment relative to its size at the beginning of the treatment was calculated at the 480 mg/kg doses; type: functional; method in brief: as §1
Mus musculus [23] = assay: Body weight difference the relation of the test animal to control animal weight was calculated at the 120 mg/kg doses; type: functional; method in brief: as §1
Mus musculus [24] = assay: Body weight difference the relation of the test animal to control animal weight was calculated at the 480 mg/kg doses; type: functional; method in brief: as §1
Mus musculus [25] = assay: Tumor cell population at the end of treatment relative to its size at the beginning of the treatment was calculated at the 120 mg/kg doses; type: functional; method in brief: as §1
P388 [26] = assay: Compound was tested for antitumor activity against P388 lymphocytic leukemia at the dose 120 mg/kg; type: functional, Mus musculus; method in brief: as §1
P388 [27] = assay: Compound was tested for antitumor activity against P388 lymphocytic leukemia at the dose 60 mg/kg; type: functional, Mus musculus; method in brief: as §1
Mus musculus [28] = assay: Body weight difference the relation of the test animal to control animal weight was calculated at the 240 mg/kg doses; type: functional; method in brief: as §1
Mus musculus [29] = assay: Tumor cell population at the end of treatment relative to its size at the beginning of the treatment was calculated at the 240 mg/kg doses; type: functional; method in brief: as §1
P388 [30] = assay: Compound was tested for antitumor activity against P388 lymphocytic leukemia at the dose 480 mg/kg; type: functional, Mus musculus; method in brief: as §1
P388 [31] = assay: Compound was tested for antitumor activity against P388 lymphocytic leukemia at the dose 240 mg/kg; type: functional, Mus musculus; method in brief: as §1
Mus musculus [32] = assay: Tumor cell population at the end of treatment relative to its size at the beginning of the treatment was calculated at the 150 mg/kg doses; type: functional; details: dose 15 mg/kg; in the assay text read “15 mg/kg doses” for “150 mg/kg doses”; method in brief: as §1
P388 [33] = assay: Compound was tested for antitumor activity against P388 lymphocytic leukemia at the dose 7.5 mg/kg; type: functional, Mus musculus; method in brief: as §1
Mus musculus [34] = assay: Tumor cell population at the end of treatment relative to its size at the beginning of the treatment was calculated at the 7.5 mg/kg doses; type: functional; method in brief: as §1
Mus musculus [35] = assay: Body weight difference the relation of the test animal to control animal weight was calculated at the 7.5 mg/kg doses; type: functional; method in brief: as §1

Compound	T/C (P388 [1])	BDW (Mus musculus [2])	BDW (Mus musculus [4])	BDW (Mus musculus [7])	K' [8]	KE (Mus musculus [9])	BDW (Mus musculus [10])	BDW (Mus musculus [11])	T/C (P388 [12])	T/C (P388 [13])	BDW (Mus musculus [14])	T/C (P388 [15])	BDW (Mus musculus [16])	KE (Mus musculus [17])	KE (Mus musculus [19])	other results
CC(C)NC(=O)OCc1cn(C)c(-c2ccc(F)cc2)c1COC(=O)NC(C)C	145%	-2.7 g	-0.4 g	-2.2 g	0.0516 abs/time	–	–	–	–	–	–	–	–	–	–	KE (Mus musculus [3]): 0.04; KE (Mus musculus [5]): 0.21; T/C (P388 [6]): 188%
CC(C)NC(=O)OCC1=C(COC(=O)NC(C)C)[C@@H](c2ccccc2)N(C)[C@H]1c1ccccc1	–	–	–	–	–	-0.9	-3 g	-2.3 g	120%	139%	-1.2 g	145%	0 g	0.16	0.53	T/C (P388 [18]): 189%; KE (Mus musculus [20]): 3.06
CC(C)NC(=O)OCc1cn2c(c1COC(=O)NC(C)C)-c1cc(Cl)c(Cl)cc1CC2	–	-0.4 g	–	–	0.00154 abs/time	–	–	–	–	–	–	–	–	–	–	KE (Mus musculus [21]): -1.54; KE (Mus musculus [22]): 5.05; BDW (Mus musculus [23]): -2.2 g; BDW (Mus musculus [24]): -3.2 g; KE (Mus musculus [25]): -0.68; T/C (P388 [26]): 130%; T/C (P388 [27]): 86%; BDW (Mus musculus [28]): -2.3 g; KE (Mus musculus [29]): 0.1; T/C (P388 [30]): 185%; T/C (P388 [31]): 137%
CNC(=O)OCC1=C(COC(=O)NC)[C@@H](c2ccccc2)N(C)[C@H]1c1ccccc1	–	–	–	–	–	-1.16	-4.3 g	-1.7 g	116%	136%	-1.4 g	154%	-0.1 g	0	1.06	–
COc1ccc(-c2c(COC(=O)NC(C)C)c(COC(=O)NC(C)C)cn2C)cc1	123%	-0.8 g	0 g	0.4 g	0.231 abs/time	–	–	–	–	–	–	–	–	–	–	KE (Mus musculus [21]): 0.1; T/C (P388 [27]): 164%; KE (Mus musculus [32]): -0.06; KE (Mus musculus [5]): -0.08; T/C (P388 [6]): 117%
COc1ccc2c(c1)CCn1cc(COC(=O)NC(C)C)c(COC(=O)NC(C)C)c1-2	125%	–	-3 g	-3.1 g	0.449 abs/time	–	–	–	–	–	–	–	–	–	–	KE (Mus musculus [3]): -0.04; T/C (P388 [33]): 175%; KE (Mus musculus [34]): 0.16; BDW (Mus musculus [35]): -2.6 g
CC(C)NC(=O)OCC1=C(COC(=O)NC(C)C)C(c2ccccc2)N(C)C1 (stereo not drawn)	–	–	–	–	–	0.84	-2.2 g	-2 g	121%	136%	-0.9 g	145%	0 g	0	0.53	T/C (P388 [18]): 225%; KE (Mus musculus [20]): 5.18
